Test results reported in the RNAGym collection of RNA variant scans (doi:10.1038/s41586-018-0170-7).

B1: tRNA (parent)
chain: GUUCCGUUGGCGUAAUGGUAACGCGUCUCCCUCCUAAGGAGAAGACUGCGGGUUCGAGUCCCGUACGGAACG

Variants of: B1
Assay: yeast fitness, log relative to wild type (ln ratio); higher = fitter; tRNA-Arg(CCU), competitive growth, 37 C, 1 M NaCl
Outline: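 Variants were counted by 125 bp paired-end Illumina sequencing after pools of a combinatorial tRNA-Arg(CCU) library, held on a HIS3 centromeric plasmid in BY4742 lacking the chromosomal gene, grew ~6.5 generations (~26.5 h) in SC-HIS 1M NaCl at 37 °C. Each genotype's fitness is the natural log of its generations relative to the wild type's. Generations were OD-scaled log2 output/input frequencies, inverse-variance weighted over replicates.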

Variant	yeast fitness (ln)
GUUCCAUUGGCGUAAUGGUAACGCGUCUCCCUCCUAAGGAGAAGAUUGCGGGUUCGAGUCCCGUAAGGAGUG [G6A C46U C66A A70G C71U]	-0.169
GCUCCGUUGGCGUAAUGGUAACGCGUCUCCCUCCUAAGGAGACGAUUGCGGGUUCGAGUCCCGUACGGGUCG [U2C A43C C46U A69G A70U]	-0.144
AUUCCGUUGGCGUAAUGGUAACGCGUUUCCCUCCUAAGGAGAAGAUUGCGGGUUCGAGUCCCGUACGGAACG [G1A C27U C46U]	-0.0938
GGUCCGUUGGCGUAAUGGUAACGCGUUUCCCUCCUAAGGAGACGAUUGCGGGUUCGAGUCCCGUAUGGAGUG [U2G C27U A43C C46U C66U A70G C71U]	-0.231
AUUCCUUUGGCGUAAUGGUAACGCGUCUCCCUCCUAAGGAGAAGACUGCGGGUUCGAGUCCCGUAAGGGGUG [G1A G6U C66A A69G A70G C71U]	-0.17
AGUCCUUUGGCGUAAUGGUAACGCGUUUCCCUCCUAAGGAGACGAUUGCGGGUUCGAGUCCCGUAUGGAUCG [G1A U2G G6U C27U A43C C46U C66U A70U]	-0.383
AGUCCGUUGGCGUAAUGGUAACGCGUCUCCCUCCUAAGGAGAAGACUGCGGGUUCGAGUCCCGUACGGGACG [G1A U2G A69G]	-0.104
GUUCCGUUGGCGUAAUGGUAACGCGUCUCCCUCCUAAGGAGACGAUUGCGGGUUCGAGUCCCGUAUGGAACG [A43C C46U C66U]	-0.0822
GCUCCAUUGGCGUAAUGGUAACGCGUUUCCCUCCUAAGGAGACGAUUGCGGGUUCGAGUCCCGUAUGGAACG [U2C G6A C27U A43C C46U C66U]	-0.0567
AGUCCUUUGGCGUAAUGGUAACGCGUUUCCCUCCUAAGGAGACGACUGCGGGUUCGAGUCCCGUAUGGAGCG [G1A U2G G6U C27U A43C C66U A70G]	-0.4
GCUCCAUUGGCGUAAUGGUAACGCGUUUCCCUCCUAAGGAGAAGACUGCGGGUUCGAGUCCCGUACGGAUCG [U2C G6A C27U A70U]	-0.0574
GUUCCAUUGGCGUAAUGGUAACGCGUCUCCCUCCUAAGGAGAAGACUGCGGGUUCGAGUCCCGUAAGGAUCG [G6A C66A A70U]	-0.158
AGUCCGUUGGCGUAAUGGUAACGCGUUUCCCUCCUAAGGAGACGACUGCGGGUUCGAGUCCCGUAUGGGUCG [G1A U2G C27U A43C C66U A69G A70U]	-0.363
ACUCCAUUGGCGUAAUGGUAACGCGUUUCCCUCCUAAGGAGACGAUUGCGGGUUCGAGUCCCGUACGGAACG [G1A U2C G6A C27U A43C C46U]	-0.0401
GCUCCGUUGGCGUAAUGGUAACGCGUUUCCCUCCUAAGGAGAAGAUUGCGGGUUCGAGUCCCGUAUGGGUUG [U2C C27U C46U C66U A69G A70U C71U]	-0.411
AGUCCAUUGGCGUAAUGGUAACGCGUUUCCCUCCUAAGGAGACGAUUGCGGGUUCGAGUCCCGUACGGAGUG [G1A U2G G6A C27U A43C C46U A70G C71U]	-0.405
ACUCCUUUGGCGUAAUGGUAACGCGUCUCCCUCCUAAGGAGACGAUUGCGGGUUCGAGUCCCGUAAGGAUUG [G1A U2C G6U A43C C46U C66A A70U C71U]	-0.425
ACUCCGUUGGCGUAAUGGUAACGCGUCUCCCUCCUAAGGAGAAGACUGCGGGUUCGAGUCCCGUACGGAGCG [G1A U2C A70G]	-0.0111
AUUCCAUUGGCGUAAUGGUAACGCGUCUCCCUCCUAAGGAGAAGACUGCGGGUUCGAGUCCCGUACGGGUUG [G1A G6A A69G A70U C71U]	-0.247

Variant	yeast fitness (ln)
GCUCCAUUGGCGUAAUGGUAACGCGUCUCCCUCCUAAGGAGAAGACUGCGGGUUCGAGUCCCGUAAGGAUCG [U2C G6A C66A A70U]	-0.094
GGUCCGUUGGCGUAAUGGUAACGCGUUUCCCUCCUAAGGAGACGAUUGCGGGUUCGAGUCCCGUAUGGAAUG [U2G C27U A43C C46U C66U C71U]	-0.292
GUUCCAUUGGCGUAAUGGUAACGCGUUUCCCUCCUAAGGAGACGACUGCGGGUUCGAGUCCCGUAAGGAUUG [G6A C27U A43C C66A A70U C71U]	-0.37
GGUCCGUUGGCGUAAUGGUAACGCGUUUCCCUCCUAAGGAGACGAUUGCGGGUUCGAGUCCCGUAAGGAGUG [U2G C27U A43C C46U C66A A70G C71U]	-0.162
GUUCCUUUGGCGUAAUGGUAACGCGUUUCCCUCCUAAGGAGACGACUGCGGGUUCGAGUCCCGUACGGAGCG [G6U C27U A43C A70G]	-0.282
AUUCCGUUGGCGUAAUGGUAACGCGUCUCCCUCCUAAGGAGAAGAUUGCGGGUUCGAGUCCCGUAUGGGGCG [G1A C46U C66U A69G A70G]	-0.134
AUUCCGUUGGCGUAAUGGUAACGCGUUUCCCUCCUAAGGAGAAGACUGCGGGUUCGAGUCCCGUAAGGAACG [G1A C27U C66A]	-0.123
GGUCCGUUGGCGUAAUGGUAACGCGUUUCCCUCCUAAGGAGAAGAUUGCGGGUUCGAGUCCCGUAAGGGAUG [U2G C27U C46U C66A A69G C71U]	-0.301
GCUCCAUUGGCGUAAUGGUAACGCGUUUCCCUCCUAAGGAGAAGACUGCGGGUUCGAGUCCCGUAAGGAUCG [U2C G6A C27U C66A A70U]	-0.0448
GUUCCUUUGGCGUAAUGGUAACGCGUUUCCCUCCUAAGGAGAAGACUGCGGGUUCGAGUCCCGUACGGAUUG [G6U C27U A70U C71U]	-0.27
AUUCCGUUGGCGUAAUGGUAACGCGUCUCCCUCCUAAGGAGAAGAUUGCGGGUUCGAGUCCCGUAAGGAGCG [G1A C46U C66A A70G]	-0.0981
GCUCCAUUGGCGUAAUGGUAACGCGUUUCCCUCCUAAGGAGACGACUGCGGGUUCGAGUCCCGUAUGGAUCG [U2C G6A C27U A43C C66U A70U]	-0.091
GCUCCGUUGGCGUAAUGGUAACGCGUUUCCCUCCUAAGGAGACGAUUGCGGGUUCGAGUCCCGUAAGGGGUG [U2C C27U A43C C46U C66A A69G A70G C71U]	-0.15
GUUCCAUUGGCGUAAUGGUAACGCGUUUCCCUCCUAAGGAGAAGAUUGCGGGUUCGAGUCCCGUAUGGGGCG [G6A C27U C46U C66U A69G A70G]	-0.213
AGUCCUUUGGCGUAAUGGUAACGCGUUUCCCUCCUAAGGAGAAGAUUGCGGGUUCGAGUCCCGUACGGAGUG [G1A U2G G6U C27U C46U A70G C71U]	-0.368
GGUCCGUUGGCGUAAUGGUAACGCGUUUCCCUCCUAAGGAGACGAUUGCGGGUUCGAGUCCCGUAAGGGGUG [U2G C27U A43C C46U C66A A69G A70G C71U]	-0.183
GUUCCGUUGGCGUAAUGGUAACGCGUCUCCCUCCUAAGGAGAAGAUUGCGGGUUCGAGUCCCGUAAGGAUCG [C46U C66A A70U]	0.00705
AUUCCGUUGGCGUAAUGGUAACGCGUUUCCCUCCUAAGGAGAAGACUGCGGGUUCGAGUCCCGUACGGGGUG [G1A C27U A69G A70G C71U]	-0.322
ACUCCUUUGGCGUAAUGGUAACGCGUCUCCCUCCUAAGGAGAAGAUUGCGGGUUCGAGUCCCGUAAGGAGCG [G1A U2C G6U C46U C66A A70G]	-0.0166
